TDP2 absorb – blocks human TDP2 phosphodiesterase activity; O95551; AID 720702; recombinant TDP2, T5PNP hydrolysis, p-nitrophenol absorbance 415 nm; inhibition, % at 12.8 µM; hit rate 0.34% among 370,000;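 active = inhibition above the mean of all tested compounds plus 3 SD, set per campaign, cut at about 25% in these data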;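 also: 0% = DMSO with enzyme and 100% = buffer with substrate but no TDP2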
Target sequence (O95551 whole entry, looked up): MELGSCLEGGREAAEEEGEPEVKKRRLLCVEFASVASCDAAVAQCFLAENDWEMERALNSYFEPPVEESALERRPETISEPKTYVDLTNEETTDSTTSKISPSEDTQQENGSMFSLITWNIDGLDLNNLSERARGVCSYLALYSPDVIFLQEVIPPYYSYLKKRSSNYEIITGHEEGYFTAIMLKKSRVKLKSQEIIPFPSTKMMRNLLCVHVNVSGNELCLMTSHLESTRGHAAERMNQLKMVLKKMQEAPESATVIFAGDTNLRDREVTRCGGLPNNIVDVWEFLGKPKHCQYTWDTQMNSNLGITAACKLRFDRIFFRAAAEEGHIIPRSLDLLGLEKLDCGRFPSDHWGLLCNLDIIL
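Assay system: recombinant human TDP2 / Reagent: T5PNP substrate at 5 mM, a TopII-DNA adduct mimic / Measured by: epi absorbance from released p-nitrophenol / Evaluation: % inhibition relative to enzyme-containing and enzyme-free wells / Control set: enzyme-free and DMSO wells / Replicates: each compound tested once, singlicate / Schedule: enzyme reaction with compound for 2 h at 37 °C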
MBD2 inh – inhibitors of human MBD2 binding to methylated oligonucleotide. inhibition, % at 4.4 µM. TR-FRET. hit rate 0.31% among 370,000. AID 686964. Q9UBB5; in the data active = inhibition above about 13%
Target sequence (Q9UBB5 whole entry, looked up): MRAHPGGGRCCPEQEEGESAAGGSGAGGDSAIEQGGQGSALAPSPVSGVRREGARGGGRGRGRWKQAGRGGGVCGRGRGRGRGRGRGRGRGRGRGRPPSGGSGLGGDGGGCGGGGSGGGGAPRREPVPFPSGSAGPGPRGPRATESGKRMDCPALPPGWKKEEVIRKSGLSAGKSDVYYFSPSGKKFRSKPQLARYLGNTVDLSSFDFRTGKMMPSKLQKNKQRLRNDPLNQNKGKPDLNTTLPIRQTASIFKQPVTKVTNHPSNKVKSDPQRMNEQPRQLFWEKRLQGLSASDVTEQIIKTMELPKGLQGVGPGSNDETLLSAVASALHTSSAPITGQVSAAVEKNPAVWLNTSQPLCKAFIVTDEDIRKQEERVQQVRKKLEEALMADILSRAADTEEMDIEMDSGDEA
LEDGF integ inh – blocks HIV-1 LEDGF/p75-dependent DNA integration; TR-FRET IN-LEDGF/p75 DNA integration, Eu/Cy5; inhibition, % at 3.7 µM; hit rate 0.64% among 370,000;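 active = inhibition above the screen-wide mean plus 3 SD, cut at about 13% in these data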;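 also: signal is the Cy5 over europium emission ratio at 671 and 618 nm; 0% = plate median of compound wells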
UHRF1 MBD2 ctr – human UHRF1 methylated DNA binding inhibitors; inhibition, % at 4.4 µM; UHRF1 binding to methylated oligo, TR-FRET; hit rate 0.75% among 370,000; Q96T88; in the data active = inhibition above about 21%;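 also: UHRF1 SRA domain binding a hemimethylated CpG hairpin DNA probe; 0% = median of test compound wells and 100% = reference inhibitor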
TDP2 confirm – confirmation of human TDP2 inhibitors | shares compounds with TDP2 absorb | recombinant human TDP2, absorbance read-out | inhibition, % at 12.8 µM | hit rate 22% among 1,100; in the data active = inhibition above about 25%;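 also: 0% = vehicle with enzyme and 100% = no enzyme buffer only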
IN multimer act – counter-screen for LEDGF/p75 integration inhibitors: HIV-1 integrase multimerization activators. shares compounds with LEDGF integ inh. AID 1053131. activation, % at 7.7 µM. TR-FRET HIV-1 integrase multimerization, biochemical. hit rate 17% among 2,000; in the data active = activation above about 8.9%
TR-FRET interf – TR-FRET optical interference, LEDGF/p75 integration counter-screen | TR-FRET optical interference counterscreen, HIV-1 IN multimerization | 2,000 tested, under 10 active | AID 1053135 | inhibition, % at 7.7 µM | shares compounds with LEDGF integ inh;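 active = inhibition above the mean over all tested compounds plus 3 SD, which no compound reached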;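 also: 0% = integrase with antibodies and DMSO and 100% = antibodies without integrase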
IN-LEDGF confirm – confirmation of HIV-1 LEDGF/p75-dependent integration inhibitors | shares compounds with LEDGF integ inh | TR-FRET LEDGF/p75-dependent HIV-1 integration, biochemical | inhibition, % at 3.7 µM | hit rate 36% among 2,000 | AID 1053136; in the data active = inhibition above about 14%
An asterisk follows results filed as active; · = no result given. In the library only some 1.6% were active in any assay of this set; here they are far more common.

SMILES | TDP2 absorb | MBD2 inh | LEDGF integ inh | UHRF1 MBD2 ctr | TDP2 confirm | IN multimer act | TR-FRET interf | IN-LEDGF confirm
Cc1ccc(-c2nn(-c3ccccc3)cc2/C=C/C(=O)Nc2nccs2)cc1 | 1.4 | 2.3 | -1.8 | 2.3 | · | · | · | ·
COc1cccc(NC(=O)C2CCCN2C(=O)Nc2cccc3c2OCO3)c1 (configuration not stated) | -3.9 | -6.4 | 4.4 | -1.9 | · | · | · | ·
COc1cc(NCCCC(C)N)c2ncccc2c1 (configuration not stated) | 64.2* | -16.0 | 30.3* | -4.4 | 26.9* | 5.5 | -19.4 | 62.7*
C#CCNC(=O)C[C@H]1C[C@@]2(C(=O)OCC)CCCC3=C2N(CCC3)C1=O | 4.2 | 1.6 | -5.5 | 0.3 | · | · | · | ·
Cc1nnc(N/N=C/c2ccc(-c3ccccc3F)o2)n1N | 58.6* | -0.5 | 43.6* | 2.9 | 3.1 | 5.7 | -20.1 | 6.4
Cc1ccc(C)c(NS(=O)(=O)c2ccc3c(c2)NC(=O)CCS3)c1 | -0.9 | 2.0 | 2.0 | 2.2 | · | · | · | ·
O=C1c2cccc(Cl)c2C(=O)c2c1cccc2N1CCCC1 | 25.9* | -2.8 | 32.2* | 14.2 | 5.5 | 1.1 | -5.6 | -8.7
Cc1ccc(S(=O)(=O)/N=C2\C=C(Nc3cccc(C(=O)O)c3)C(=O)c3ccccc32)cc1 | 84.8* | -2.8 | 51.6* | 6.6 | 77.0* | 0.1 | -0.2 | 63.8*
Cn1cnc(S(=O)(=O)Nc2ccccc2N2CCOCC2)c1 | -3.1 | -4.2 | -2.1 | -2.4 | · | · | · | ·
CCN(CCO)c1ccc(NC(=S)Nc2cccc(S(=O)(=O)N(C)C)c2)cc1 | 36.4* | -2.8 | 23.8* | -0.1 | 10.6 | 4.9 | -17.6 | 6.5
COc1ccc(CNC2CCC23CCC(c2ccccc2)CC3)cc1OC (configuration not stated) | -1.0 | -5.6 | -0.9 | -1.4 | · | · | · | ·
COCCCn1c(C)cc(C(=O)COC(=O)CCc2nc3ccccc3c(=O)[nH]2)c1C | 8.3 | 9.1 | 2.9 | -2.1 | · | · | · | ·
CCC/C(C(=O)NCCO)=C1/c2ccccc2C(=O)N1c1ccccc1 | 8.6 | 3.7 | 17.5* | 4.3 | · | -3.2 | 11.1 | 2.6
COC1=CC(=O)c2c(ccc3ncnc(N)c23)C1=O | 84.9* | -6.0 | 52.5* | 5.6 | 81.6* | 7.2 | -25.9 | 73.1*
O=C(CSc1nnc(-c2cccnc2)n1-c1ccccc1)c1ccccc1Cl | 0.2 | 0.2 | 0.0 | -1.4 | · | · | · | ·
NC(=Nc1ccc(N)cc1)C(N)=Nc1ccc(N)cc1 | 50.8* | -5.0 | 39.3* | -3.6 | -9.2 | 1.2 | -4.0 | -5.5
CC1=C2NC(N)=[N+](Cc3ccc4c(c3)OCO4)CC2NOC1 (configuration not stated) | 1.3 | 0.5 | 0.1 | 1.8 | · | · | · | ·
COc1ccc(CN(CCN2CCOCC2)C(=O)c2cc(F)ccc2F)cc1OC | 6.8 | -0.5 | 6.0 | -0.6 | · | · | · | ·
CC(C)(C)c1cc(=O)n(-c2ccccc2)[nH]1 | 85.0* | 9.3 | 22.3* | 15.3 | 89.5* | -2.0 | 7.0 | 10.8
CC(C(=O)N1CCCc2ccccc21)N1CCN(S(=O)(=O)c2ccccc2F)CC1 (configuration not stated) | 2.2 | 2.7 | 5.2 | 4.4 | · | · | · | ·
COc1ccc(C2=NN(c3ccccc3)C(=O)/C2=C\c2ccc(O)c(OC)c2)cc1 | 45.6* | 6.0 | 16.8* | 14.3 | 2.0 | 1.3 | -4.8 | -1.9
Nc1[nH]c(C(=O)c2ccc(Br)cc2)c(-c2ccc(Br)cc2)c1C(=O)NCc1cccc2ccccc12 | 6.2 | 3.8 | -1.3 | -3.1 | · | · | · | ·
CCC(CNc1cc(OC)cc2cccnc12)NC1CCCCC1 (configuration not stated) | 79.1* | -15.5 | 57.9* | 9.1 | 24.7* | 6.3 | -22.1 | 75.9*
Oc1ccc(Br)cc1CNc1cccc2cccnc12 | 29.5* | -16.0 | 13.9* | -3.4 | 14.9 | 2.3 | -8.4 | 6.7
Cn1c(SCC(=O)NCc2ccco2)nnc1-c1ccccc1 | 7.7 | 0.1 | -0.1 | -0.5 | · | · | · | ·
SMILES | TDP2 absorb | MBD2 inh | LEDGF integ inh | UHRF1 MBD2 ctr | TDP2 confirm | IN multimer act | TR-FRET interf | IN-LEDGF confirm
O=C1C=C(N2CCOCC2)c2ccccc2C1=O | 64.7* | -11.8 | 22.3* | 2.2 | 86.5* | 3.1 | -11.0 | 72.3*
O=S1(=O)c2c(NCc3ccco3)cccc2Oc2ccccc2CN1Cc1cn(Cc2ccc(C(F)(F)F)cc2)nn1 | -4.4 | -0.1 | -2.1 | 1.6 | · | · | · | ·
Cc1cccc(CN2CCN(C3CN(Cc4cn(Cc5cccc(Cl)c5)nn4)S(=O)(=O)C3)CC2)c1 (configuration not stated) | -0.1 | 10.2 | 3.2 | 19.2 | · | · | · | ·
CC(=NCCc1ccccc1)C1=C(O)CSC1=O | -5.1 | -4.5 | -2.8 | 3.8 | · | · | · | ·
C/C=C(/C)C(=O)Nc1cccc(C2=NOC3(C2)C[C@@H](C(N)=O)N(C(=O)CC(c2ccccc2)c2ccccc2)C3)c1 (some centres not stated) | -4.5 | 5.6 | 1.0 | 2.4 | · | · | · | ·
CCc1nnc(N/N=C/c2ccc(-c3ccc([N+](=O)[O-])cc3)o2)n1N | 67.8* | -6.6 | 45.9* | -2.3 | -4.7 | 8.7 | -30.7 | 3.8
CN(C)c1cccc2c1c(NS(=O)(=O)c1cn(C)cn1)nn2C | 43.5* | -2.8 | 15.2* | -2.9 | 32.1* | 5.1 | -18.2 | 12.3
Fc1ccc(Nc2cncc(-c3ccsc3)c2)cc1Cl | 80.7* | 5.0 | 38.3* | 12.3 | 51.7* | -0.1 | 0.1 | 15.8*
C=CCNC(=O)N1CCC(c2nc3ccc(Cl)cc3[nH]2)CC1 | -10.7 | 0.8 | 4.9 | 0.7 | · | · | · | ·
COCCn1c(SCc2nc3sc(C(=O)OC)c(C)c3c(=O)[nH]2)nc2ccccc21 | -3.9 | 1.9 | 0.2 | -2.1 | · | · | · | ·
CC(NC1=CC(=O)c2cccnc2C1=O)C(O)c1ccccc1 (configuration not stated) | 57.0* | -12.7 | 36.3* | 2.0 | 71.2* | 3.5 | -12.5 | 66.0*
COc1ccc2c(c1)-c1nc(NC(=O)c3ccco3)sc1CC2 | -9.1 | -2.4 | 0.3 | -2.7 | · | · | · | ·
Cc1cc2c(N)cccc2nn1 | 77.0* | 9.2 | 73.5* | 44.6* | 56.7* | 8.0 | -28.1 | 78.0*
Cc1ccccc1C(=O)N(Cc1ccccn1)CC1CCCO1 (configuration not stated) | -11.1 | -0.2 | -1.7 | -0.9 | · | · | · | ·
N=C1/C(=C/c2ccc(OCc3ccccc3)cc2)C(=O)N=C2SC(CC(=O)N3CCOCC3)=NN12 | 6.0 | 7.2 | 2.0 | -0.8 | · | · | · | ·
O=c1cc(-c2ccccc2)[nH]n1-c1ccccc1 | 75.5* | 7.4 | 36.6* | 16.0 | -2.7 | 1.3 | -4.6 | -0.8
CCOc1ccc(CCNC(=O)c2cc3ccsc3n2C)cc1OC | -12.0 | 4.2 | 5.5 | 7.1 | · | · | · | ·
O=C(CC1CCCC1)N[C@H](C(=O)N1CCC[C@H]1C(=O)NC1CCCC1)C1CCCCC1 | -12.9 | 2.4 | 1.3 | 5.4 | · | · | · | ·
